Mdm2 MdmX PPI: inhibitors of human Mdm2/MdmX interaction. O15151+Q00987. SaOS-2 split-luciferase Mdm2/MdmX complementation, luminescence. inhibition, % at 8 µM. 330,000 tested, 3% active. AID 485346;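 active = inhibition of at least 50% at 8 µM in the primary screen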
Target sequence (O15151 whole entry, looked up): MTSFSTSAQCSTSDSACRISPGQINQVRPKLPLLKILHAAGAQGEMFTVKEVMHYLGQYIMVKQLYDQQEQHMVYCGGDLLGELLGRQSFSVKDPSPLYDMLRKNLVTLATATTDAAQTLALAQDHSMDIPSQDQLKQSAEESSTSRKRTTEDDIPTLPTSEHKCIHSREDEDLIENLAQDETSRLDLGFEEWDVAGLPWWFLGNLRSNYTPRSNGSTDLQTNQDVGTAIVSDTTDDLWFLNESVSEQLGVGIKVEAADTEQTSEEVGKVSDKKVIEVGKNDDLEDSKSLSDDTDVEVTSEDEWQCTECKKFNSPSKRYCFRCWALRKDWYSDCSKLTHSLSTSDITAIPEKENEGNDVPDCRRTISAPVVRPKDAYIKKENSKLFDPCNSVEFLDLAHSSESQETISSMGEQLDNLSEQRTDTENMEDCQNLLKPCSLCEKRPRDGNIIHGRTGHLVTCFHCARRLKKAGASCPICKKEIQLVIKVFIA
Target sequence (Q00987 whole entry, looked up): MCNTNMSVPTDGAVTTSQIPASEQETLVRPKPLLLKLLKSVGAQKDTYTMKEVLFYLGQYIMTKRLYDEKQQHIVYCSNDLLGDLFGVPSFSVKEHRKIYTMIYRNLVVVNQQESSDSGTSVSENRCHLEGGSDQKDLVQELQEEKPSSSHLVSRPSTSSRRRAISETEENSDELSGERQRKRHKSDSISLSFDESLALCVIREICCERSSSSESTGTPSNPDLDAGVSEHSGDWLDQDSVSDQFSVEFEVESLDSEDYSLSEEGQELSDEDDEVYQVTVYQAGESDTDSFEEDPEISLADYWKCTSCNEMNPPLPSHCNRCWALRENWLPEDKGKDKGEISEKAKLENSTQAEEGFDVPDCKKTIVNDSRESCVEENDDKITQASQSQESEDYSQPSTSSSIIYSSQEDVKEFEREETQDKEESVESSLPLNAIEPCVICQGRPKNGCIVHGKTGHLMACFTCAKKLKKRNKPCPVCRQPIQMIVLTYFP
T cruzi inh: T. cruzi replication inhibition; T. cruzi beta-gal in NIH3T3, luminescence, 90 h; inhibition, % (no concentration beside the values); 300,000 tested, 1.4% active;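 active = mean inhibition across valid replicates above about 55%, limit read from the data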;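 note: signal also drops with host cell toxicity which is not excluded here; 0% = plate median of DMSO wells and 100% = zero luminescence signal; higher percent means less beta-gal luminescence so fewer parasites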
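compound dosing = single 50 nL compound addition per well in DMSO | material = NIH/3T3 host cells with β-galactosidase reporter T. cruzi | input = 5,000 host fibroblasts per well | timing = ≥90 h infection period, 3 h prior cell attachment | read-out basis = percent inhibition of parasite-derived β-gal signal | detection = GalScreen β-gal luminescence, detergent lysis, 60 min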
SKKanGAS inh: blocks kanamycin growth of S. pyogenes SKKanGAS strain; 300,000 tested, 1.3% active; inhibition, % at 7.5 µM; AID 1662; BacTiter-Glo, 6 h;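 active = mean replicate score, as percent of positive control median, at least 50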;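 note: strain carries kanamycin resistance gene driven by streptokinase promoter and grows in 40 µg/ml kanamycin; loss of luminescence reflects streptokinase promoter inhibition or plain growth inhibition; 0% = median of DMSO wells and 100% = positive control at its reference dose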
Lmaj promast: inhibitors of Leishmania major promastigote growth; 200,000 tested, 9% active; AID 1063; Leishmania major promastigotes, resazurin fluorescence viability; inhibition, % at 10 µM; in the data active = inhibition above about 50%;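 note: promastigotes grown with compound for 44 hours at 28 °C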
Beta cell apopt: beta cell apoptosis inhibition | INS-1E cytokine-induced death, ATP luminescence, 48 h; percent of positive-control rescue, neutral wells zero | protection from apoptosis, % (test concentration not listed) | 300,000 tested, 0.8% active | AID 435005;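 active = Every replicate reaches about 75%, or at least half do and their mean reaches it too, limit read from the data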;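 note: 0% = cytokine-treated negative control wells and 100% = positive control rescue; higher means more ATP so stronger rescue from cytokine killing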
CSC inhib: cancer stem cell inhibition; 300,000 tested, 1.1% active; inhibition, % at 7.5 µM; AID 2717; cancer stem cell-like cells viability, luminescence; in the data active = inhibition above about 75%; tested in HMLE shEcad cells
An asterisk follows results filed as active; ? = inconclusive; nt = no result shown. A selection: hits, their analogues and other compounds. The true share with any hit is near 9.4%.

SMILES | Mdm2 MdmX PPI | T cruzi inh | SKKanGAS inh | Lmaj promast | Beta cell apopt | CSC inhib
COC(=O)c1cnc(Oc2ccc(NC(=O)NC(=O)c3c(F)cccc3F)cc2)cc1C(F)(F)F | 13 | -9 | 3 | nt | 0 | 5
O=C(NC(=S)NCc1ccccc1Cl)c1cccs1 | 19 | nt | nt | nt | 1 | nt
CCCn1c(SCC(=O)Nc2ccccc2OC)nnc1-c1ccco1 | 43 | nt | -3 | nt | -5 | 47
COc1ccc(-c2ccc(C3C(C#N)=C(N)Oc4n[nH]c(C)c43)o2)cc1 (stereo not given) | -22 | -2 | -2 | 71* | -13 | 6
COc1cccc(NC(=O)CC2S/C(=N\S(=O)(=O)c3ccccc3)N(c3ccccc3)C2=O)c1 (stereo not given) | 14 | -11 | 0 | 61* | -5 | -7
Cc1ccc(N/N=C/C=C/c2ccco2)cc1 | -103 | 73* | -12 | nt | nt | 44
O=C(c1ccc(F)cc1Cl)N(c1ccccn1)C1CCCCC1 | 17 | 0 | -11 | 31 | -5 | -2
COc1cc(OC)c(OC)cc1CNC(=O)c1ccc(COc2ccccc2)cc1 | -9 | 13 | 5 | nt | 0 | 5
Brc1ccc(-c2c[n+]3c(n2-c2ccccc2)SCC3)cc1 | 4 | 47 | 5 | nt | 49 | 2
COc1ccc(CC2(CO)CCN(CC3=Cc4cc(Cl)ccc4OC3)CC2)cc1 | 38 | 66* | 0 | 89* | 115* | -2
O=C(C(Cc1ccc(Cl)cc1)NS(=O)(=O)c1ccccc1)N1CC[C@@]2(O)CCCC[C@H]2C1 (stereo not given in full) | 6 | -10 | 0 | 51* | -6 | 1
COc1ccc(/C=C/C(=O)NC(=S)NCc2ccccc2)cc1OC | 48 | 4 | -1 | nt | -2 | -5
Cc1ccc(-n2ncc3c(=O)n(CC(=O)N4CCN(C(=O)c5ccco5)CC4)cnc32)cc1 | 25 | nt | nt | nt | 4 | nt
COC(=O)c1ccc(C(C(=O)NCc2ccccc2)N(Cc2cccs2)C(=O)c2cnccn2)cc1 (stereo not given) | 14 | 7 | 2 | 3 | -3 | -5
c1ccc(CCNCCCOc2cccc3ccccc23)cc1 | 18 | ? | -7 | nt | -12 | 17
O=C1N(Cc2ccccc2)c2ccc(Cl)cc2C12OCCO2 | 17 | 2 | 9 | nt | -1 | -11
CCN(CC(=O)NC(c1ccccc1)c1ccccc1)Cc1nc2ccccc2c(=O)[nH]1 | 3 | 4 | 1 | 54* | -7 | -4
N#C/C(=C/C=C/c1ccccc1)C(=O)Nc1ccccc1 | 26 | 69* | 11 | 21 | 4 | 4
CCc1ccc(-c2csc(NC(=O)C3CC(=O)N(c4ccc5c(c4)OCCO5)C3)n2)cc1 (stereo not given) | 29 | 0 | 28 | 98* | -4 | 58
COc1ccc2nc(Nc3ccc4c(c3)OCO4)sc2c1 | 21 | 4 | -9 | -6 | 10 | -4
O=C1N/C(=N\N=C\c2cccs2)SC1Cc1ccc(Cl)c(Cl)c1 (stereo not given) | 47 | 45 | 56* | 11 | -1 | 27
O=C(Nc1cccc([N+](=O)[O-])c1)C1COc2ccccc2O1 (stereo not given) | -7 | -7 | 5 | nt | 2 | 6
O=C(CN1CCN(Cc2ccc3c(c2)OCO3)CC1)Nc1ccc2c(c1)OCCO2 | nt | 11 | -2 | 91* | nt | nt
Cc1ccc(NC(=O)CSc2nnc(Cc3ccccc3)c(=O)[nH]2)c(C)c1 | 2 | 8 | 11 | nt | nt | 0
Cc1c(Cl)cccc1Nc1nc(NCCO)c2ccccc2n1 | 30 | 56* | -1 | nt | 17 | 23
SMILES | Mdm2 MdmX PPI | T cruzi inh | SKKanGAS inh | Lmaj promast | Beta cell apopt | CSC inhib
CN(c1ccc([N+](=O)[O-])cc1/C=N/NC(=O)COc1ccccc1)C1CCCCC1 | 6 | 31 | 14 | 91* | 8 | -1
CC(C)(C)NC(=O)CCN(/N=C/c1ccc([N+](=O)[O-])o1)C1=NS(=O)(=O)c2ccccc21 | nt | nt | nt | 99* | -6 | -5
COc1cc(OC)cc(-c2nnc(SCC(=O)N(Cc3ccccc3)C(C)(C)C)o2)c1 | 40 | 37 | 30 | 25 | 20 | 113*
O=C(C[N+]1(CC#Cc2ccccc2)CCCCC1)c1ccc(Cl)cc1 | 7 | 17 | 7 | 52* | 3 | 6
O=C(NCCCn1ccnc1)c1ccc(-c2ccccc2)cc1 | -5 | -19 | -4 | nt | 97* | -15
CC(C)OCCCNC(=O)c1ccc(NC(=O)C2=CSCCO2)cc1 | 13 | -9 | 2 | nt | nt | 8
Clc1ccc(Cn2c(/C=C/c3ccco3)nc3ccccc32)cc1 | -9 | -3 | 12 | 50* | -8 | -2
O=C(c1ccco1)N1CCN(C(=O)c2ccc(COc3ccc4c(c3)CCC4)o2)CC1 | -26 | 12 | -8 | 83* | 2 | 8
COc1cc(OC)c(OC)cc1CN1CCN(C(=O)CC(C)C)CC1 | 18 | -5 | -9 | nt | 4 | -9
CC(=O)N(c1ccccc1Cl)S(=O)(=O)c1ccc(Cl)cc1 | -7 | -13 | 1 | -2 | 2 | -8
COCCn1cc(C(=O)c2cc(Br)ccc2O)cc(C#N)c1=O | 18 | 2 | 4 | 10 | 7 | -8
CC(C)c1ccc(N2C(=O)/C(=C/N(C)C)SC2=S)cc1 | 15 | 29 | 86* | nt | 14 | 22
CC1CCC(C(C)C)C(OC(=O)COC(=O)c2ccc(=O)[nH]c2)C1 (stereo not given) | -18 | -1 | 22 | 6 | 3 | -11
Cc1sc2nc(CSc3ccccc3)nc(N3CCOCC3)c2c1C | -2 | 33 | -4 | 82* | 8 | 32
O=C(CCC(=O)N1CCN(S(=O)(=O)c2ccc(Cl)cc2)CC1)Nc1cccc(Br)c1 | 29 | 7 | 4 | 6 | -1 | -11
COC(=O)c1ccc(NC(=O)c2ccc(NC(=O)c3ccco3)cc2)cc1 | 17 | 10 | -4 | nt | 0 | 10
COc1ccc(-c2nnc(-c3ccc(N)cc3)o2)cc1 | -103 | -2 | -1 | 100* | -1 | -9
Cc1ccc(NC(=O)c2c(C)noc2-c2snnc2C)cc1 | 2 | 0 | 4 | nt | -3 | 12
S=C(NCCc1ccccc1)Nc1ccc(Br)cn1 | 2 | 34 | nt | 6 | -3 | 3
COCCN(C(=O)Cc1cccs1)C(C(=O)NCc1ccc(OC)cc1)c1ccc(OC)cc1 (stereo not given) | -4 | 23 | -2 | -2 | nt | nt
Oc1[nH]c(=S)sc1C=C1N=c2ccccc2=N1 | 7 | -9 | 6 | nt | nt | -10
Cc1cc(C)cc(Oc2ncnc3c2ncn3Cc2c(Cl)cccc2Cl)c1 | 23 | 60* | 6 | -3 | nt | nt
COC(=O)C(CCSC)NC(=O)C(NC(=O)C1CCC(C)CC1)C(C)C (stereo not given) | 6 | nt | -4 | 69* | -8 | -3
O=c1c2ccccc2nc(/C=C/c2ccc([N+](=O)[O-])o2)n1CCCO | 33 | 62* | 50* | 101* | 2 | 14
CCNC(=S)Nc1ccc(OCC)cc1 | 28 | -16 | 0 | 65* | -6 | -7
Cc1ccc2nc(CSc3nnc(Nc4ccccc4F)s3)cc(=O)n2c1 | 5 | 1 | 2 | 1 | -3 | nt
COc1ccc(S(=O)(=O)N2CCCCCC2)cc1NC(=O)CN(C)Cc1ccc2c(c1)OCO2 | 25 | nt | nt | nt | 37 | nt

Assay outcomes (PubChem BioAssay)
